Data reported in ChEMBL document CHEMBL3808280, “GroEL/ES inhibitors as potential antibiotics” (Bioorg Med Chem Lett, 2016).

Key:
E. coli GroEL/ES [1] = biological target: T1, E. coli GroEL/ES (Escherichia coli, UniProt P0A6F5); test: Inhibition of Escherichia coli GroEL/GroES using Escherichia coli GroEL expressed in Escherichia coli DH5alpha cells and Escherichia coli GroES expressed in Escherichia coli BL21(DE3) cells assessed as inhibition of denatured rhodanese refolding by measuring reduction in thiocyanate production incubated for 60 mins by micro plate reader analysis
Summary of the method: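 Urea-denatured rhodanese bound to GroEL/GroES in folding buffer containing thiosulfate. After 60 min at 37°C, thiocyanate reaction (KCN, thiosulfate, phosphate) run, then formaldehyde quench and ferric nitrate added. Fe(SCN)3 read at 460 nm after 15 min RT, with protein-free baseline plates.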

Enterococcus faecium = test: Antibacterial activity against multidrug resistant Enterococcus faecium NCTC 7171 (ATCC 19434) assessed as reduction in bacterial growth incubated for 6 to 8 hrs; format: functional, organism-based
Summary of the method: (§1)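 Broth proliferation assay. S. aureus and MRSA grown in ATCC Medium 18, other pathogens in Brain Heart Infusion. Stagnant incubation at 37°C under breathable seal. OD600 read at mid-log (6-8 h) and corrected with bacteria-free baseline plates. EC50 by variable-slope nonlinear fit, at least triplicate.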

E. coli GroEL/ES [2] = biological target: T1, E. coli GroEL/ES; test: Inhibition of Escherichia coli GroEL/GroES using Escherichia coli GroEL expressed in Escherichia coli DH5alpha cells and Escherichia coli GroES expressed in Escherichia coli BL21(DE3) cells assessed as inhibition of denatured pig heart MDH refolding by measuring reduction in NADH production incubated for 60 mins by micro plate reader analysis
Summary of the method: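 Denatured MDH (guanidine-HCl/DTT, 30 min RT) bound to GroEL with GroES in Tris pH 7.4, KCl, MgCl2, DTT buffer. 60 min at 37°C, EDTA quench to 100 mM. Refolded MDH activity read with mesoxalate/NADH at 340 nm. Log-averaged IC50 from replicates.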

Escherichia coli [3] = test: Antibacterial activity against Escherichia coli DH5alpha assessed as reduction in bacterial growth incubated for 6 to 8 hrs; format: functional, organism-based; settings: DH5[alpha]
E. coli GroEL/ES [4] = biological target: T1, E. coli GroEL/ES; test: Inhibition of Escherichia coli GroEL/GroES using Escherichia coli GroEL expressed in Escherichia coli DH5alpha cells and Escherichia coli GroES expressed in Escherichia coli BL21(DE3) cells assessed as reduction in pig heart native refolded MDH-mediated NADH production by micro plate reader analysis
Summary of the method: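 Native MDH counter-screen. GroEL/ES-dMDH refolding run 60 min at 37°C, then EDTA-quenched without compound. IC50 averaged from at least triplicate.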

E. coli GroEL/ES [5] = biological target: T1, E. coli GroEL/ES; test: Inhibition of Escherichia coli GroEL/GroES using Escherichia coli GroEL expressed in Escherichia coli DH5alpha cells and Escherichia coli GroES expressed in Escherichia coli BL21(DE3) cells assessed as reduction in denatured pig heart MDH ATPase activity by malachite green dye based assay
Bacillus subtilis = test: Antibacterial activity against Bacillus subtilis 168 assessed as reduction in bacterial growth incubated for 6 to 8 hrs; format: functional, organism-based; settings: subsp. subtilis str. 168
Acinetobacter baumannii = test: Antibacterial activity against multidrug resistant Acinetobacter baumannii 2208 (ATCC 19606) assessed as reduction in bacterial growth incubated for 6 to 8 hrs; format: functional; summary of the method: as §1
Staphylococcus aureus [6] = test: Antibacterial activity against methicillin susceptible Staphylococcus aureus subsp. aureus Seattle 1945 (ATCC 25923) assessed as reduction in bacterial growth incubated for 6 to 8 hrs
[7] = Cytotoxicity against human THLE3 cells assessed as reduction in cell viability after 48 hrs by alamar blue assay; format: cell-based; settings: THLE3, 48 h
[8] = tested on: Klebsiella pneumoniae subsp. pneumoniae; test: Antibacterial activity against multidrug resistant Klebsiella pneumoniae subsp. pneumoniae NCTC 9633 (ATCC 13883) assessed as reduction in bacterial growth incubated for 6 to 8 hrs; format: functional, organism-based; summary of the method: as §1
Staphylococcus aureus [9] = test: Antibacterial activity against methicillin resistant Staphylococcus aureus subsp. aureus HPV107 (ATCC BAA-44) assessed as reduction in bacterial growth incubated for 6 to 8 hrs; format: functional, organism-based; summary of the method: as §1
HSP60/HSP10 [10] = biological target: T2, HSP60/HSP10 (Homo sapiens, UniProt P10809); test: Inhibition of human HSP60/HSP10 expressed in Escherichia coli Rosetta2(DE3) cells assessed as inhibition of denatured pig heart MDH refolding by measuring reduction in NADH production incubated for 60 mins by micro plate reader analysis
Summary of the method: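 Pig heart MDH was denatured in guanidine-HCl (dMDH) and complexed with HSP60, then HSP10, in Tris pH 7.4/KCl/MgCl2/DTT buffer. EDTA quench (100 mM final); refolded MDH activity was followed with mesoxalate/NADH at 340 nm.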

E. coli GroEL/ES [11] = biological target: T1, E. coli GroEL/ES; test: Inhibition of Escherichia coli GroEL/GroES using Escherichia coli GroEL expressed in Escherichia coli DH5alpha cells and Escherichia coli GroES expressed in Escherichia coli BL21(DE3) cells assessed as reduction in native refolded rhodanese-mediated thiocyanate production by micro plate reader analysis
Enterobacter cloacae = test: Antibacterial activity against multidrug resistant Enterobacter cloacae subsp. cloacae CDC 442-68 (ATCC 13047) assessed as reduction in bacterial growth incubated for 6 to 8 hrs; format: functional, organism-based; summary of the method: as §1
HSP60/HSP10 [12] = biological target: T2, HSP60/HSP10; test: Inhibition of human HSP60/HSP10 expressed in Escherichia coli Rosetta2(DE3) cells assessed as reduction in denatured pig heart MDH ATPase activity by malachite green dye based assay
Pseudomonas aeruginosa = test: Antibacterial activity against multidrug resistant Pseudomonas aeruginosa NCTC 10332 (ATCC 10145) assessed as reduction in bacterial growth incubated for 6 to 8 hrs; format: functional, organism-based; summary of the method: as §1
Escherichia coli [13] = test: Antibacterial activity against acrB-deficient Escherichia coli MC4100 assessed as reduction in bacterial growth incubated for 6 to 8 hrs; format: functional, organism-based
Escherichia coli [14] = test: Antibacterial activity against Escherichia coli SM101 assessed as reduction in bacterial growth incubated for 12 hrs by UV-Vis spectrophotometric analysis; format: functional, organism-based; settings: SM101, 12 h
HEK293 = test: Cytotoxicity against HEK293 cells assessed as reduction in cell viability after 48 hrs by alamar blue assay; format: cell-based; settings: Homo sapiens, HEK293, 48 h

T2 sequence (P10809 whole entry): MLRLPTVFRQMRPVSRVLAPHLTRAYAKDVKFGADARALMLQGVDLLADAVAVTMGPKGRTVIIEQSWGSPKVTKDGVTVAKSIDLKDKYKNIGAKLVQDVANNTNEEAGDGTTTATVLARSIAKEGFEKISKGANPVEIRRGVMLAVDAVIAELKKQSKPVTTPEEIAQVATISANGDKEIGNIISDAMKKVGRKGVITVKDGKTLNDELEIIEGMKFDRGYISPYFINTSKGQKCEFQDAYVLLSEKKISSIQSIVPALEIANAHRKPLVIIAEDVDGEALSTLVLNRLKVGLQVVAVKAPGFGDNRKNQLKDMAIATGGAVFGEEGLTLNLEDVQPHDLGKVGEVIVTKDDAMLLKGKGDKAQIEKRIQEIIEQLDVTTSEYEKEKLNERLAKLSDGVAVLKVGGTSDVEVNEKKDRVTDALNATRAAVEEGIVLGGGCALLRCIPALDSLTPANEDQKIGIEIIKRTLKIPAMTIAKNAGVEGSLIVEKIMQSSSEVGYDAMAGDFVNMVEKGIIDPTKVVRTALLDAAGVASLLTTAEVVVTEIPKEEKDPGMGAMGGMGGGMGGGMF
T2 sequence (P61604 whole entry, further chain): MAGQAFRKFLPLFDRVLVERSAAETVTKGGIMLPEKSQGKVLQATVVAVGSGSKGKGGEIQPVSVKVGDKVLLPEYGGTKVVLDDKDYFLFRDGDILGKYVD
T1 sequence (P0A6F5 whole entry, looked up): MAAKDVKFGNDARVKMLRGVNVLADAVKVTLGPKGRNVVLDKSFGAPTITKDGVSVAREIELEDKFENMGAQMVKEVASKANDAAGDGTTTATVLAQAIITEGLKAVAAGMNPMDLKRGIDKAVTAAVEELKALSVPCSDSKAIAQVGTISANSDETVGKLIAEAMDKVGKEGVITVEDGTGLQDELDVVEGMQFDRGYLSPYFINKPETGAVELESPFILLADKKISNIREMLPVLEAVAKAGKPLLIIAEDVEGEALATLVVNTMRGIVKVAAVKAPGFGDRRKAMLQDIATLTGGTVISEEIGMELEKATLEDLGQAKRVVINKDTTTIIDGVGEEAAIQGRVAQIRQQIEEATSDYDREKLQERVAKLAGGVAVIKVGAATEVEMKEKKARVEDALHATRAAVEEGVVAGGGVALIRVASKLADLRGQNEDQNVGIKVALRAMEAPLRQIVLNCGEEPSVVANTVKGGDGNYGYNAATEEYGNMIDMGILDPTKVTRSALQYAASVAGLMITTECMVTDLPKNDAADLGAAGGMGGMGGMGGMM

| Structure (SMILES) | IC50 (E. coli GroEL/ES [1]) | EC50 (Enterococcus faecium) | IC50 (E. coli GroEL/ES [2]) | EC50 (Escherichia coli [3]) | IC50 (E. coli GroEL/ES [4]) | IC50 (E. coli GroEL/ES [5]) | EC50 (Bacillus subtilis) | EC50 (Acinetobacter baumannii) | EC50 (Staphylococcus aureus [6]) | EC50 [7] | EC50 [8] | EC50 (Staphylococcus aureus [9]) | IC50 (HSP60/HSP10 [10]) | IC50 (E. coli GroEL/ES [11]) | EC50 (Enterobacter cloacae) | IC50 (HSP60/HSP10 [12]) | EC50 (Pseudomonas aeruginosa) | EC50 (Escherichia coli [13]) | EC50 (Escherichia coli [14]) | EC50 (HEK293) |
| --- | --- | --- | --- | --- | --- | --- | --- | --- | --- | --- | --- | --- | --- | --- | --- | --- | --- | --- | --- | --- |
| O=C(Nc1cc([N+](=O)[O-])ccc1O)c1ccc2c(c1)C(=O)N(Cc1ccccc1)C2=O | 28 µM | > 100 µM | 24 µM | > 100 µM | > 62.5 µM | 187 µM | > 100 µM | > 100 µM | > 100 µM | > 100 µM | > 100 µM | 15 µM | 38 µM | > 100 µM | > 100 µM | > 250 µM | 85 µM | > 100 µM | > 100 µM | > 100 µM |
| O=C1/C(=C/c2ccc(O)c(O)c2)SC(=S)N1c1ccc(O)cc1 | 0.58 µM | 90 µM | 0.69 µM | > 100 µM | > 62.5 µM | > 250 µM | 25 µM | 58 µM | 14 µM | 16 µM | > 100 µM | 9.1 µM | 4.9 µM | 14 µM | > 100 µM | > 250 µM | > 100 µM | 92 µM | 27 µM | 23 µM |
| O=C(/C=C/c1cccc([N+](=O)[O-])c1)c1ccc(NC(=O)c2ccco2)cc1 | 1.4 µM | > 100 µM | 0.93 µM | > 100 µM | > 62.5 µM | 80 µM | > 100 µM | > 100 µM | > 100 µM | > 100 µM | > 100 µM | > 100 µM | 1.6 µM | > 100 µM | > 100 µM | > 250 µM | > 100 µM | > 100 µM | 76 µM | > 100 µM |
| O=C(CC1Nc2cccc3cccc(c23)NC1=O)Nc1cccc([N+](=O)[O-])c1 (centres undefined) | 11 µM | 15 µM | 42 µM | > 100 µM | > 62.5 µM | 217 µM | 72 µM | > 100 µM | 84 µM | 61 µM | > 100 µM | 54 µM | > 100 µM | 10 µM | > 100 µM | > 250 µM | > 100 µM | > 100 µM | 68 µM | 62 µM |
| O=C(/C=C/c1ccco1)c1ccc(NC(=O)c2cccs2)cc1 | 2.3 µM | > 100 µM | 3.6 µM | > 100 µM | > 62.5 µM | > 250 µM | > 100 µM | > 100 µM | > 100 µM | 34 µM | > 100 µM | 61 µM | 8.2 µM | > 100 µM | > 100 µM | > 250 µM | > 100 µM | > 100 µM | > 100 µM | 55 µM |
| CNC(=O)Oc1c(Br)cc2sc(=O)oc2c1Br | 0.89 µM | > 100 µM | 2.6 µM | > 100 µM | > 62.5 µM | > 250 µM | 43 µM | > 100 µM | 45 µM | > 100 µM | > 100 µM | 74 µM | 1.8 µM | 5.3 µM | > 100 µM | > 250 µM | > 100 µM | > 100 µM | > 100 µM | > 100 µM |
| COC(=O)c1ccc(-c2ccc(/C=C3/SC(=S)NC3=O)o2)cc1 | 3 µM | > 100 µM | 4.8 µM | > 100 µM | > 62.5 µM | > 250 µM | 16 µM | > 100 µM | 13 µM | 41 µM | > 100 µM | 1.5 µM | 16 µM | 8.1 µM | > 100 µM | > 250 µM | > 100 µM | > 100 µM | 7.6 µM | 44 µM |
| Nc1ccc(Nc2nc(-c3ccc(O)c(O)c3)cs2)cc1 | 1.7 µM | > 100 µM | 2.7 µM | > 100 µM | > 62.5 µM | > 250 µM | > 100 µM | 81 µM | > 100 µM | > 100 µM | > 100 µM | > 100 µM | 10 µM | – | > 100 µM | > 250 µM | > 100 µM | > 100 µM | 84 µM | 98 µM |
